Screening results deposited in PubChem by several laboratories.
Compounds with a hit are over-represented: about 0.84% of the library has one in this group of screens.
Tn6 DDE FP: inhibitors of Tn6 peptide binding to human fibrin DD(E) | P02675 | AID 720509 | Fibrin DD(E) TRITC-Tn6 fluorescence polarization displacement | actives 0.21% (n = 370,000) | inhibition, % at 8.3 µM;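 active = inhibition above a per-campaign cutoff: mean of compounds within control limits plus 3 SD, cut at about 15% in these data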;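 note: 0% = median of all compound wells on the plate and 100% = blocking peptide control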
Target sequence (P02675 whole entry, looked up): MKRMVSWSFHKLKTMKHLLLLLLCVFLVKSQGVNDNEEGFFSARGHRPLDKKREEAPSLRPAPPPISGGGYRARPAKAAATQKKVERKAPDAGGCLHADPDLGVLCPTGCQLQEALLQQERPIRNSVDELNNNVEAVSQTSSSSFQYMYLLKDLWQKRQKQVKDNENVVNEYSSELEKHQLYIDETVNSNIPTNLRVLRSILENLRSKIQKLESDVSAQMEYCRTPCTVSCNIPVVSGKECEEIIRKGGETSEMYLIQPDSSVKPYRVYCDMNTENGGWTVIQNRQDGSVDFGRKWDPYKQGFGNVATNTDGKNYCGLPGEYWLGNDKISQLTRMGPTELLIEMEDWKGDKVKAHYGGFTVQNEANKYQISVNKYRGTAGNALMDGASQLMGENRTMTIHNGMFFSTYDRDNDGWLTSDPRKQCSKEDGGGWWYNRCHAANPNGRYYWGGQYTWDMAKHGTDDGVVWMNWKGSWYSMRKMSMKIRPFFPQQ
SKN-1 inh: blocks SKN-1 activity in C. elegans. C. elegans VP596 Pgst-4::GFP/RFP ratio, acrylamide-induced, 24 h. inhibition, % at 21.8 µM. actives 0.49% (n = 360,000);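 active = interference check ratio from 0.5 to 1.5 plus GFP to RFP signal ratio inhibition reaching or exceeding a fixed threshold, cut at about 30% in these data, passing the limit was not always enough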
Tn7 DDE FP: disrupts Tn7 cyclic peptide binding to fibrin D-Dimer-E complex; FP displacement of FITC-Tn7 peptide from fibrin DD(E); 0% = median of compound wells per plate; inhibition, % at 8.3 µM; actives 0.13% (n = 370,000); P02675;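 active = inhibition above the mean of compounds falling within the control limits plus 3 SD of them, cut at about 14% in these data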;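 note: 0% = plate median of compound wells and 100% = 10 µM Aha-Tn7 peptide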
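Measure: % inhibition scaled between sample-field median and high-control FP; Test system: human fibrin DD(E); Quantity: 2 µM final DD(E) protein; Doses: one dose, 8.3 µM nominal; Schedule: compound with protein 10 min, then 3 h after probe, room temperature; Detection: fluorescence polarization; Medium: Tris buffer with calcium and detergent, pH 7.8.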
MT1-MMP act inh: blocks activation of human MT1-MMP | P50281 | HT1080 RFP-PRO-GFP cells, GFP/RFP ratio fluorescence, overnight; percent of plate control window, DMSO zero | GFP/RFP ratio change, % at 20 µM | actives 0.061% (n = 360,000);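 active = GFP/RFP ratio change of at least 30% with cell ATP level not reduced by more than half and red fluorescence within 50% of control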
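Assay system: RFP-PRO-GFP reporter HT1080 cells; read-out basis: GFP/RFP fluorescence ratio; benchmarks: DMSO wells and RFP-L50D-GFP cells; doses: 20 µM single dose, 1% DMSO; schedule: overnight cell settling, then overnight compound exposure, 37 °C, 5% CO2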
DDE Tn6 FP ctr: counter-screen hit for Tn6 peptide-fibrin DD(E) binding disruption; actives 2% (n = 680); shares compounds with Tn6 DDE FP; inhibition, % at 8.3 µM; TRITC-Tn6 fluorescence polarization displacement; 0% = median of compound wells, not DMSO;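 active = inhibition above the mean of test compounds lying between the control limits plus 3 SD of those, cut at about 14% in these data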;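 note: 0% = median of compound wells and 100% = wells with Aha-Tn7 blocking peptide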
DDE Tn6 confirm: confirmation of inhibitors of Tn6 binding to human fibrin DD(E). shares compounds with Tn6 DDE FP. FP displacement of TRITC-Tn6 peptide from DD(E); 0% = per-plate median of test wells. inhibition, % at 8.3 µM. actives 10% (n = 680);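 active = inhibition above the mean of compounds lying within the control limits plus 3 SD, cut at about 16% in these data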;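 note: 100% = high control wells holding a competing inhibitor peptide at 10 µM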
* marks the source's active call; other numbers are inactive results; / = no result given.

SMILES | Tn6 DDE FP | SKN-1 inh | Tn7 DDE FP | MT1-MMP act inh | DDE Tn6 FP ctr | DDE Tn6 confirm
CC(c1c[nH]c2ccccc12)c1cn(C)c2ccccc12 (stereo not given) | 2 | / | -12 | / | / | /
Cc1c(CN2CCC(C(=O)Nc3ccc(Oc4ccccc4)nc3)CC2)cnn1C | 15* | 14 | -2 | 2 | 9 | 6
CCCCNC(=O)c1ccccc1C(=O)NCCCC | -6 | -2 | -4 | 0 | / | /
O=C(NCCCN1CCN(c2ccccc2F)CC1)Nc1ccc(F)cc1 | 12 | 26 | -5 | 4 | / | /
CC1CC(C)CN(S(=O)(=O)c2ccc3c(c2)oc(=O)n3CC(=O)N(C)Cc2ccccc2)C1 (stereo not given) | 15* | 4 | 3 | -2 | 1 | -4
CN(C)c1ccc(-c2nnc(-c3cccs3)o2)cc1 | 0 | 8 | 6 | 2 | / | /
CNc1ccc(/C=C2\CSc3ccccc3C2=O)cc1[N+](=O)[O-] | 19* | 10 | -2 | 14 | 4 | 5
CCC(C)(C(=O)NC1CCCCC1)N(C(=O)Cc1cccs1)c1ccccc1 (stereo not given) | 15* | 3 | 0 | 10 | 1 | 2
O=C(Cn1c(=O)[nH]c2ccsc2c1=O)N1CCN(c2ccc(F)cc2)CC1 | 16* | / | 1 | / | 2 | -3
O=C(CSC1=NS(=O)(=O)c2cc(F)ccc2N1)NCc1ccccc1Cl | 2 | 3 | 3 | -3 | / | /
CCCn1nc(C(=O)Nc2cccc(S(=O)(=O)N(C)c3ccccc3)c2)c2ccccc2c1=O | 0 | -1 | 1 | 4 | / | /
Cc1ccccc1S(=O)(=O)c1c(C)cc(-c2ccccc2)[nH]c1=O | 0 | 2 | 2 | 1 | / | /
O=C(CSc1nnc(-c2ccccn2)n1Cc1ccco1)Nc1ccc2c(c1)OCO2 | 15* | -5 | 2 | 0 | 9 | 3
O=C(COC(=O)c1ccc(Sc2ncn[nH]2)c([N+](=O)[O-])c1)Nc1cccc(Cl)c1F | 16* | / | 2 | / | 8 | 6
Cc1ccccc1S(=O)Cc1ccc(C(=O)N2CCN(C3CCCCC3)CC2)o1 (stereo not given) | 1 | -9 | 2 | 5 | / | /
COC1=CC(=O)OC(c2ccc(C(F)(F)F)cc2)C1 (stereo not given) | 16* | 2 | 9 | 16 | 1 | -5
COc1cc(/C=C\C(=O)NCc2ccc3c(c2)cc(C)n3C)cc(OC)c1OC | 22* | 29 | -8 | 25 | 10 | 5
COc1ccccc1NS(=O)(=O)c1cccc(NC(=O)Nc2cccc(Cl)c2)c1 | 43* | 15 | 5 | -10 | 9 | 17*
N#CC(C#N)=C1C=C2C=C(N3CCOCC3)CCC2CC1 (stereo not given) | -3 | -62 | -56 | -14 | / | /
COC(=O)[C@]12CCCCC=C1N(Cc1cccc3ccccc13)C(=O)[C@H](CC(=O)NCCc1ccccc1OC)C2 | -3 | 4 | -5 | -6 | / | /
COc1ccccc1C(C)NCC(=O)NC(=O)NCc1ccco1 (stereo not given) | 57* | 16 | 4 | -6 | -5 | -8
O=C(COc1ccccc1Cl)NC(=S)Nc1ccccc1N1CCCC1 | 16* | 10 | 8 | 5 | 11 | 5
COc1ccc(OC)c(C(=O)NC(CC(N)=O)c2ccc(NCCN3CCCC3)c([N+](=O)[O-])c2)c1 (stereo not given) | 16* | 3 | 4 | 10 | 4 | -5
COc1ccc(C(C)(NC(C)=O)c2nc(-c3cc(F)cc(F)c3)cs2)cc1 (stereo not given) | 1 | -6 | -1 | -2 | / | /
COc1ccc2ccccc2c1C=NNC(=O)c1cc(-c2ccc(C)c(C)c2)n[nH]1 | 26* | / | -1 | / | 12 | 16*
SMILES | Tn6 DDE FP | SKN-1 inh | Tn7 DDE FP | MT1-MMP act inh | DDE Tn6 FP ctr | DDE Tn6 confirm
CCCCN1C(=O)C(C(=O)OCc2ccccc2)CC2=C1CCCC2=O (stereo not given) | 21* | -3 | -20 | 5 | -2 | -5
O=C1NC[C@H](CC2CCCCC2)N(CCC23CC4CC(CC(C4)C2)C3)C1=O | 0 | -6 | -1 | 7 | / | /
NC(=O)C1CCN(C(=O)COc2ccc3c(c2)oc(=O)c2ccccc23)CC1 | -7 | 11 | -8 | 1 | / | /
N#C/C(=C\c1cccnc1)C(=O)Nc1ccc(O)cc1F | 49* | 44 | 0 | 15 | -2 | -1
Cc1ccccc1-n1c(C)nnc1SCC(=O)N(C)C1CCS(=O)(=O)C1 (stereo not given) | 19* | 2 | 0 | -2 | -2 | -5
COc1ccc(Cn2c(NC(=O)c3ccccc3)nc(Cc3ccccc3)c2Cc2ccccc2)c(OC)c1 | -4 | / | 6 | / | / | /
CCOc1ccc(S(=O)(=O)NCCC(=O)NCc2ccco2)cc1 | -2 | 0 | 3 | 4 | / | /
CS(=O)(=O)c1cccc(C(=O)Nc2ccccc2Cc2ccccc2)c1 | 16* | 6 | -3 | 3 | 0 | -3
CC1(C)Oc2ccc(C(=O)NC3CCCCC3)cc2N(CC#N)C1=O | -2 | 15 | 4 | 1 | / | /
CCn1c(SCC(=O)Nc2ccc3c(c2)OCCO3)nnc1-c1ccccn1 | -3 | -5 | 5 | 3 | / | /
CC(COc1ccc(OC(F)(F)F)cc1)CN1CCC(C(O)(c2ccccc2)c2ccccc2)CC1 (stereo not given) | 22* | / | 2 | / | 8 | 8
Cc1onc(-c2ccccc2Cl)c1C(=O)NCc1ccc2c(c1)cc(C)n2C | 22* | 55 | -2 | 43 | 3 | 1
O=C(c1cccs1)N1CCc2c([nH]c3ccccc23)C1c1ccccn1 (stereo not given) | 0 | 5 | 5 | -6 | / | /
COc1ccc(OC)c(-c2nnc(SCC(=O)N3CCOCC3)o2)c1 | 19* | 24 | 2 | 0 | 7 | -3
COc1cc(CNC2CCCCCCC2)cc(Cl)c1OC | 17* | 21 | 7 | -1 | -4 | -6
CC(COc1ccccc1)CN1CCC(C(O)(c2ccccc2)c2ccccc2)CC1 (stereo not given) | 5 | / | 4 | / | / | /
O=C(CCNS(=O)(=O)c1ccc(Br)cc1)N1CCCCCCC1 | -5 | -2 | 1 | -4 | / | /
O=c1cc(-c2ccccc2F)oc2ccccc12 | -1 | -7 | 6 | -2 | / | /
O=C(Nc1cccc([N+](=O)[O-])c1)c1ccc([N+](=O)[O-])o1 | 18* | 6 | -2 | 14 | 2 | 1
COc1ccc(OC)c(-c2nnc(SCC(=O)N3CCCC3)o2)c1 | -7 | -9 | 0 | 6 | / | /
